Published values collected from several papers.
Compare with care: the assays were run in different laboratories.
Cell line: PC-3
Effect on: cell growth or viability

| SMILES | method | time | IC50 [µM] |
| --- | --- | --- | --- |
| S=P1(C2CCCCC2)CCCCC1 | MTT | 72 h | > 100 |
| COc1cc(C(=O)c2nc(-c3cccc4[nH]ccc34)c(Br)[nH]2)cc(OC)c1OC | MTS | 72 h | > 1 |
| O=C1CCP(=[Se])(c2ccccc2)CC1 | MTT | 72 h | > 100 |
| O=[N+]([O-])c1ccc(NCCCCN=C=S)c2nonc12 | MTT | 24 h | 3.3 |
| O=C1CCP(=S)(c2ccccc2)CC1 | MTT | 72 h | 6 |
| COc1cc(C(=O)c2nc(-c3ccc4ccccc4c3)c[nH]2)cc(OC)c1OC | MTS | 72 h | 0.388 |
| CC[C@@]1(O)C(=O)OCc2c1cc1n(c2=O)Cc2cc3ccccc3nc2-1 | SRB | 48 h | 0.15 |
| N=c1c2c(-c3ccccc3)c(-c3ccccc3)n(Cc3ccccc3)c2ncn1[C@H]1CC[C@H](O)CC1 | CCK-8 | – | 10.8 |
| O=C(O)C1C(c2ccccc2)C(C(=O)Oc2cc(-c3ccc4c(c3)OCO4)ccc2-c2cncnc2)C1c1ccccc1 (stereo not drawn) | MTT | – | 17.8 |
| COc1cc(C(=O)c2nc(-c3c[nH]c4cccc(C)c34)c[nH]2)cc(OC)c1OC | MTS | 72 h | 0.466 |
| O=C1CCc2cc(-c3cccc(OC(=O)[C@H]4[C@H](c5ccccc5)[C@@H](C(=O)O)[C@H]4c4ccccc4)c3)ccc2N1 | MTT | – | 13.1 |
| C[S+]([O-])CCCCN=C=S (stereo not drawn) | MTT | 24 h | 33.5 |
